Biofilm kill mix = clotrimazole potentiators killing C. albicans biofilm, primary screen, 4-compound mixtures; C. albicans biofilm persisters + clotrimazole, fluorescence viability; primary screen in compound mixtures of four per well; inhibition, % at 7.6 µM; 120,000 compounds, 0.02% hits; AID 1242, 2008;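 active means inhibition above 30.3% in the primary screen of four-compound pools, then above 30% when the compound was retested; inconclusive means passed the primary limit but could not be retested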;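 further: compounds exposed to preformed 24 h biofilms for 48 h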
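Incubation: 24 h biofilm formation, then 48 h compound exposure, 37 °C | Material: C. albicans biofilms | Buffer or medium: RPMI/MOPS medium, pH 7.0 | Measured by: 2-h Alamar Blue fluorescence, 535/590 nm excitation/emission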
ABCB1 inh = ABCB1 efflux pump inhibitors, primary screen, cell-based, multiplex, flow cytometry, ABCG2 counter-screen; inhibition, % at 6.6 µM; 190,000 compounds, 0.067% hits; CCRF-Adr cells, JC-1 efflux; ATP-dependent translocase ABCB1 (Homo sapiens), P08183; AID 1326, 2008; in the data active means inhibition above about 40%;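 further: higher value means more JC-1 retained so stronger ABCB1 efflux block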
ABCG2 inh = ABCG2 efflux pump inhibitors, primary screen, multiplex with ABCB1, IgMXP3 cells, flow cytometry. inhibition, % at 6.6 µM. Broad substrate specificity ATP-binding cassette transporter ABCG2 (Homo sapiens), Q9UNQ0. AID 1325, 2008. 190,000 compounds, 0.1% hits. JC-1 efflux;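 active means inhibition above 80%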
Target sequence (Q9UNQ0 whole entry, looked up): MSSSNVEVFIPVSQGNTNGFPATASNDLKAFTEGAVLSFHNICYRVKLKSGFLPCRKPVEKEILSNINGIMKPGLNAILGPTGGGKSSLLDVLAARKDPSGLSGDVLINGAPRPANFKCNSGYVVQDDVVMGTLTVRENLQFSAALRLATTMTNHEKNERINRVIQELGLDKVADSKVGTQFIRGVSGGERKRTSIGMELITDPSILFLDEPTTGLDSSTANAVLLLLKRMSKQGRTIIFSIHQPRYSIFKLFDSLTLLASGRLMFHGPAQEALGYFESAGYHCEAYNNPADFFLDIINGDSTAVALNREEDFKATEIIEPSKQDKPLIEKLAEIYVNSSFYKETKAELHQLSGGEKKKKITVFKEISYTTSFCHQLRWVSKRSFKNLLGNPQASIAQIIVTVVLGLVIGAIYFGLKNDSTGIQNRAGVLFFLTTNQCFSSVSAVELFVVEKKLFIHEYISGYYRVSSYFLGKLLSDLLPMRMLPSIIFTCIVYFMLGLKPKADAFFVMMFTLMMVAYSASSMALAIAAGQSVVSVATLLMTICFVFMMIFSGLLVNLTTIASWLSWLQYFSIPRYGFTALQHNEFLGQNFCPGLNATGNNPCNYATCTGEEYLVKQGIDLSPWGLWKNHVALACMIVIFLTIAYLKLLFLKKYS
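Test system: IgMXP3 (ABCG2) plus far-red-tagged CCRF-Adr (ABCB1) cells / Amount: 3 million cells/mL in well / Reagent: JC-1 transporter substrate / Timing: 10 min compound exposure, 25 °C / Signal: flow cytometry, 530 nm JC-1 signal / Read-out: percent efflux inhibition, scaled nicardipine 100% to DMSO 0% / Benchmarks: nicardipine as high control, DMSO as low control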
TRPN1 ag = zebrafish TRPN1 channel agonists, primary screen, cell-based, HEK293, calcium fluorescence; HEK293 zebrafish TRPN1-YFP, Fluo-8 calcium fluorescence; 100% = response to 87 µM carbachol; transient receptor potential cation channel N1 (TRPN1/NompC), Danio rerio; 220,000 compounds, 0.18% hits; activation, % at 3 µM;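 active means activation above its plate's cutoff, the mean activation of test wells on that plate plus 3 SD, cut at about 19% in these data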
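Material: zebrafish TRPN1-YFP in HEK293 cells. Doses: one dose of 3 µM, 0.3% DMSO. Incubation: dye 1 h 37 °C plus 30 min RT. Measured by: intracellular calcium fluorescence with Fluo-8.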
ROMK mod = ROMK potassium channel modulators, primary screen, cell-based, thallium flux, MLSMR library | AID 1918, 2009 | ATP-sensitive inward rectifier potassium channel 1 (Homo sapiens), P48048 | B-score at 10 µM | Tet-inducible ROMK, thallium flux fluorescence; actives lie on both sides | 130,000 compounds, 2% hits;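 active means signal ratio slope over the read window, or its plate-corrected B-score, at least 3 SD from the plate mean, either direction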;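 further: B-score of the F/F0 ratio slope over 7 to 12 s after thallium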
TRPML3 ag = human TRPML3 channel agonists, primary screen, cell-based, HEK293 TRPML3-YFP, Fluo-8 calcium fluorescence, 3 µM | Mucolipin-3 (Homo sapiens), Q8TDD5 | 100% = the carbachol control signal | activation, % at 3 µM | 220,000 compounds, 0.29% hits;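 active means activation above its plate's cutoff, the mean activation of the plate's test wells plus 3 SD, cut at about 12% in these data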
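system = HEK293 cells stably carrying human TRPML3-YFP | doses = one concentration, 3 µM nominal, 0.3% DMSO | timing = dye loading 1 h 37 °C then 30 min ambient, 125 s read | detection = Fluo-8 calcium dye fluorescence, ex 470-495, em 515-575 nm | benchmarks = high control carbachol 87 µM, low control DMSO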
ROMK retest = ROMK channel modulator hit retest, confirmation, cell-based, thallium flux, duplicate, resupplied hits; shares compounds with ROMK mod; fluorescence ratio; hits give low values; normalized thallium flux (F/F0 slope) at 10 µM; 3,000 compounds, 54% hits; AID 1917, 2009;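 active means Flux at 10 µM at least 3 SD below or above vehicle control mean in one or both replicates; inconclusive means no clear call, values can overlap the other calls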
Each line names hits and unclear results; the compound was inactive in the other large screens (follow-up assays come after a bar, where shown). This excerpt belongs to a sample that is enriched for hits.

Cc1cc(C)nc(/N=C2\NC(=O)CC(C(=O)O)N2c2ccc(Cl)cc2)n1 (centres undefined)	none (no result: Biofilm kill mix, ROMK mod) | ROMK retest inactive
Cc1cccc(C(=O)N2CCC(=O)N(C(COCc3cccc(Cl)c3)Cc3ccccc3)CC2)c1 (centres undefined)	ROMK mod -3.7 | ROMK retest 0.056
CC(=O)c1cc(-c2ccccc2)n(CC(=O)N2CCCCC2)c1C	ROMK mod 3 (no result: Biofilm kill mix) | ROMK retest inactive
Brc1ccc2c(c1)CNc1c(ncnc1N1CCOCC1)O2	none (no result: Biofilm kill mix, ROMK mod) | ROMK retest inactive
O=C(Cc1cccs1)NNC(=S)NCc1ccco1	ROMK mod -9.4 | ROMK retest inactive
CCCCCc1cc(O)c2c(C)cc(=O)oc2c1	none (no result: Biofilm kill mix, ROMK mod) | ROMK retest 0.055
COc1cccc(-c2csc(N3CCN(C(=O)C4CCCCC4)CC3)n2)c1	none (no result: Biofilm kill mix, ROMK mod) | ROMK retest inconclusive
C=CCn1c(CCNC(=O)c2ccc(Cl)c(Cl)c2)nnc1SCCOc1ccc(OC)cc1	none (no result: Biofilm kill mix, ROMK mod)
OCC(Cc1ccccc1)Nc1c2ccccc2nc2ccccc12 (centres undefined)	ROMK mod -6.4 | ROMK retest 0.041
N#C/C(=C(/O)c1cc2ccccc2o1)c1nc2ccccc2s1	none (no result: ABCB1 inh, ABCG2 inh, ROMK mod) | ROMK retest 0.058
COc1ccc(N(CC(=O)NN=C2CCCC2)S(=O)(=O)c2ccccc2)cc1	ROMK mod 1.8 (no result: Biofilm kill mix) | ROMK retest inactive
Cc1ccc(-n2ncc3c(NCc4cccnc4)ncnc32)c(C)c1	none | ROMK retest 0.066
COc1ccccc1NC(=O)NCc1nc(-c2ccc(C(F)(F)F)cc2)no1	none (no result: ABCB1 inh, ABCG2 inh)
Cc1ccc2c(c1)C1CN(C)CCC1N2C(=O)COc1ccccc1F (centres undefined)	none (no result: ABCB1 inh, ABCG2 inh, ROMK mod)
CON1C(=O)C(=O)N(OC)C2CCCCC21 (centres undefined)	none (no result: Biofilm kill mix, ROMK mod) | ROMK retest inconclusive
COc1ccc(CN=Cc2c(O)[nH]c3ccccc23)cc1	none
Cc1ccc(C2N=C(N)Nc3nc(=O)c4ccccc4n32)cc1 (centres undefined)	none (no result: ABCB1 inh, ABCG2 inh, ROMK mod)
CC1CCCCC1NC(=O)COC(=O)CNC(=O)c1cccc(F)c1 (centres undefined)	ROMK mod -2.1 | ROMK retest inactive
Cc1cccc2cc(CN(Cc3ccc(F)cc3)Cc3nnnn3C3CCCC3)c(=O)[nH]c12	none (no result: Biofilm kill mix)
Cc1ccc(N2/C(=N/c3nc(C)cc(C)n3)NC(=O)CC2C(=O)O)cc1 (centres undefined)	none (no result: Biofilm kill mix)
COCc1cnc(C)nc1N	none
O=C(O)c1ccoc1CN1CCCCC1	ROMK mod 1.7 | ROMK retest inactive
CC(C)(C)NC(=O)NC(=O)COC(=O)CNC(=O)c1cccc(F)c1	none (no result: Biofilm kill mix)
CC12CCC(C(=O)N/N=C/c3ccc(O)cc3O)(OC1=O)C2(C)C (centres undefined)	none (no result: ABCB1 inh, ABCG2 inh, ROMK mod)
O=C(CS(=O)c1ccc(C(F)(F)F)cc1[N+](=O)[O-])Oc1ccccc1 (centres undefined)	none (no result: Biofilm kill mix, ROMK mod)
COc1ccc(NC(=O)/C(Cl)=C(/Cl)S(=O)Cc2ccccc2)cn1 (centres undefined)	ROMK mod -3.5 (no result: Biofilm kill mix, ABCB1 inh, ABCG2 inh) | ROMK retest 0.047
C/C(=N\NC(N)=O)c1ccccc1Cl	none (no result: ABCB1 inh, ABCG2 inh, ROMK mod)
O=C(NC1=NCCS1)c1ccccc1OCc1ccccc1Cl	none
CCCc1cc(=O)oc2cc(C)cc(O)c12	none (no result: Biofilm kill mix)
CCN(C(=O)CN1CCN(c2cccc(C(F)(F)F)c2)CC1)c1c(N)n(Cc2ccccc2)c(=O)[nH]c1=O	none
O=C1C(=O)c2ccc(-c3ccccc3)cc2-c2ccccc21	none
COc1ccc(CS(=O)(=O)/C(Cl)=C(/Cl)C(=O)Nc2ccc(OC)nc2)cc1	ROMK mod -2.8 (no result: Biofilm kill mix) | ROMK retest inconclusive
O=C(c1ccc(CNc2c(N3CCCC3)c(=O)c2=O)cc1)N1CCN(C2CCCCC2)CC1	ROMK mod 3.7 | ROMK retest inactive
Cc1cc(Cl)c(S(=O)(=O)Nc2ccc3c(c2)OCCO3)cc1OCC(=O)NC1CCCCC1	ROMK mod -3.2 (no result: Biofilm kill mix) | ROMK retest 0.066
CC(=O)N1CCc2cc(Br)cc(S(=O)(=O)NCc3ccccn3)c21	ROMK mod -7.4 (no result: Biofilm kill mix) | ROMK retest inactive
O=C1N=c2ccccc2=C1c1[nH]c(=S)[nH]c1O	none (no result: ROMK mod)
CC1=C(C(=O)N2CCOCC2)C(c2cc(C)ccc2C)NC(=S)N1 (centres undefined)	none
O=c1cc(-c2cccc(F)c2)[nH]c2ccccc12	none
O=C(CCCO)CCCCCCCCC[C@H]1N[C@H](CO)[C@@H](O)[C@@H]1O	none
CCOc1ccc(S(=O)(=O)Nc2nc3ccccc3nc2-n2ccc(=NC(=O)c3cccs3)cc2)cc1	ROMK mod -2.6 | ROMK retest 0.059
Cn1nc(C(F)(F)F)c(C#N)c1N1CCN(c2ccccc2)CC1	ROMK mod -3.1 (no result: Biofilm kill mix) | ROMK retest 0.063
CCOC(=O)Nc1nc(-c2ccccc2)c(C(=O)c2ccc(Cl)cc2)s1	ROMK mod 3.2 (no result: Biofilm kill mix) | ROMK retest inactive
CN(C)c1ccc(/C=N/NC(=O)c2ccccc2Cl)cc1	none | ROMK retest inactive
O=C(CC1C(=O)NCCN1Cc1ccc(F)c(F)c1)NCCCn1ccnc1 (centres undefined)	none
CCCN(CCC)CCCNS(=O)(=O)c1cc(Br)cc2c1N(C(C)=O)CC2	none (no result: Biofilm kill mix)
CN(Cc1ccc(F)cc1)Cc1nc(-c2cnccn2)no1	none
CCOC(=O)CSc1ccc2ccccc2n1	none
CC(C)OC(=O)NC(Nc1ccccc1C(=O)O)(C(F)(F)F)C(F)(F)F	none (no result: ABCB1 inh, ABCG2 inh, ROMK mod) | ROMK retest inactive
O=C(CNC(=O)c1ccco1)N/N=C/c1cccs1	none (no result: ABCB1 inh, ABCG2 inh, ROMK mod)

High-throughput results (PubChem BioAssay)
